Source: ChEMBL document CHEMBL4118192, “BET bromodomain ligands: Probing the WPF shelf to improve BRD4 bromodomain affinity and metabolic stability” (Bioorg Med Chem, 2018)

Assays:
SN12C = test: Growth inhibition of human SN12C cells at 10 uM after 48 hrs by sulforhodamine B assay relative to control; format: functional; settings: read-out: GI
Outline: (§1)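 NCI-60 human cancer cell line screen, single-dose pass: cells exposed to 10 μM for 48 h. Cellular protein content read out by sulforhodamine B staining, and growth inhibition expressed relative to untreated control.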

KM12 = test: Growth inhibition of human KM12 cells after 48 hrs by sulforhodamine B assay; format: functional; settings: KM12, 48 h
Outline: (§2)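 NCI-60 panel screen. Cells were exposed for 48 h at five concentrations between 10 nM and 100 μM. Cellular protein was read by sulforhodamine B staining, and GI50 and total growth inhibition (TGI) concentrations were derived.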

SF-539 = test: Growth inhibition of human SF539 cells after 48 hrs by sulforhodamine B assay; format: functional; settings: SF-539, 48 h
Outline: (§3)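 NCI-60 panel follow-up: five concentrations from 10 nM to 100 μM, 48 h exposure. Growth read by sulforhodamine B protein staining. GI50 derived from the concentration-response, with the concentration for total growth inhibition (TGI) also recorded when below 100 μM.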

CAKI-1 = test: Growth inhibition of human CAKI-1 cells after 48 hrs by sulforhodamine B assay; format: functional; settings: CAKI-1, 48 h; outline: as §2
NCI-H23 = test: Growth inhibition of human NCI-H23 cells after 48 hrs by sulforhodamine B assay; format: functional; settings: NCI-H23, 48 h; outline: as §3
ACHN = test: Growth inhibition of human ACHN cells at 10 uM after 48 hrs by sulforhodamine B assay relative to control; format: functional; settings: read-out: GI
Outline: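 NCI-60 single-dose screen at 10 μM for 48 h. Percent growth inhibition was measured by sulforhodamine B staining of cellular protein.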

OVCAR-5 = test: Growth inhibition of human OVCAR5 cells at 10 uM after 48 hrs by sulforhodamine B assay relative to control; format: functional; settings: OVCAR-5, 48 h, read-out: GI; outline: as §1
OVCAR-4 = test: Growth inhibition of human OVCAR4 cells at 10 uM after 48 hrs by sulforhodamine B assay relative to control; format: functional; settings: OVCAR-4, 48 h, read-out: GI; outline: as §1
SK-MEL-5 = test: Growth inhibition of human SK-MEL-5 cells at 10 uM after 48 hrs by sulforhodamine B assay relative to control; format: functional; settings: SK-MEL-5, 48 h, read-out: GI; outline: as §1
PC-3 = test: Growth inhibition of human PC3 cells after 48 hrs by sulforhodamine B assay; format: functional; settings: PC-3, 48 h; outline: as §3
SR = test: Growth inhibition of human SR cells at 10 uM after 48 hrs by sulforhodamine B assay relative to control; format: functional; settings: read-out: GI
Outline: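 NCI-60 human cancer cell line screen, single dose of 10 μM for 48 h. Cellular protein content read by sulforhodamine B staining; growth inhibition expressed relative to untreated control.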

HL-60(TB) = test: Growth inhibition of human HL-60(TB) cells after 48 hrs by sulforhodamine B assay; format: functional; settings: HL-60, 48 h
Outline: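 NCI-60 human cancer cell line screen, five concentrations from 10 nM to 100 μM. Growth measured by sulforhodamine B staining of cellular protein content. GI50 derived, with TGI where reached below 100 μM.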

RXF 393 = test: Growth inhibition of human RXF393 cells at 10 uM after 48 hrs by sulforhodamine B assay relative to control; format: functional; settings: RXF 393, 48 h, read-out: GI; outline: as §1
[1] = Apparent half life in human liver microsomes at 3 uM; format: ADME, microsome; settings: read-out: t1/2(app)
[2] = target: T1, Bromodomain-containing protein 4 (Homo sapiens, UniProt O60885); test: Inhibition of human partial length BRD4 bromodomain 2 (K333 to E460 residues) expressed in bacterial expression system assessed as residual activity at 1 uM by BROMOscan assay relative to control
[3] = target: Bromodomain-containing protein 2 (Homo sapiens) (UniProt P25440); test: Inhibition of human partial length BRD2 bromodomain 1 (K71 to N194 residues) expressed in bacterial expression system assessed as residual activity at 1 uM by BROMOscan assay relative to control
Sequence of Bromodomain-containing protein 2 (Homo sapiens) (P25440 whole entry, looked up, the tested form may be a part): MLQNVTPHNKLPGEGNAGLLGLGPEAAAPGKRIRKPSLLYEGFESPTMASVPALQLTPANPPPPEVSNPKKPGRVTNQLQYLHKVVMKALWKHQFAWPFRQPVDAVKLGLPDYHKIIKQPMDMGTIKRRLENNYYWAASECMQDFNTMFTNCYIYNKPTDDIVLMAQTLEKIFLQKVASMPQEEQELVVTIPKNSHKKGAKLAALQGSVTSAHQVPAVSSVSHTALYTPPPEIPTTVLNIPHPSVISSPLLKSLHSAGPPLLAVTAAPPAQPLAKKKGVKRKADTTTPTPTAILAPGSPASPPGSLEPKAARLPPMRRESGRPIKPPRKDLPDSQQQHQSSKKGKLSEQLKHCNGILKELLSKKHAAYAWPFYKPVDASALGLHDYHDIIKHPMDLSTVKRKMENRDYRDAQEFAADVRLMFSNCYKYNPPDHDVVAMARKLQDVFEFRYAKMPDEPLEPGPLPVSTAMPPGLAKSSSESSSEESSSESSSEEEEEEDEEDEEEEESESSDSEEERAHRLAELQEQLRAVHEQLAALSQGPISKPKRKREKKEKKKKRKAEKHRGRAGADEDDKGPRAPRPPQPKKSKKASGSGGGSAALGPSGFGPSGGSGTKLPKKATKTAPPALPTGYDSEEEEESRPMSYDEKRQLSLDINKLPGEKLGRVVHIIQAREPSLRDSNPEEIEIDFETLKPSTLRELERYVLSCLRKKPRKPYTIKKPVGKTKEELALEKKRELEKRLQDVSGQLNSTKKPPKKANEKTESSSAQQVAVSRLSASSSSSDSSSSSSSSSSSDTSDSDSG

[4] = target: Bromodomain-containing protein 9 (Homo sapiens) (UniProt Q9H8M2); test: Inhibition of human partial length BRD9 (R130 to V259 residues) expressed in bacterial expression system assessed as residual activity at 1 uM by BROMOscan assay relative to control
Sequence of Bromodomain-containing protein 9 (Homo sapiens) (Q9H8M2 whole entry, the tested form may be a part): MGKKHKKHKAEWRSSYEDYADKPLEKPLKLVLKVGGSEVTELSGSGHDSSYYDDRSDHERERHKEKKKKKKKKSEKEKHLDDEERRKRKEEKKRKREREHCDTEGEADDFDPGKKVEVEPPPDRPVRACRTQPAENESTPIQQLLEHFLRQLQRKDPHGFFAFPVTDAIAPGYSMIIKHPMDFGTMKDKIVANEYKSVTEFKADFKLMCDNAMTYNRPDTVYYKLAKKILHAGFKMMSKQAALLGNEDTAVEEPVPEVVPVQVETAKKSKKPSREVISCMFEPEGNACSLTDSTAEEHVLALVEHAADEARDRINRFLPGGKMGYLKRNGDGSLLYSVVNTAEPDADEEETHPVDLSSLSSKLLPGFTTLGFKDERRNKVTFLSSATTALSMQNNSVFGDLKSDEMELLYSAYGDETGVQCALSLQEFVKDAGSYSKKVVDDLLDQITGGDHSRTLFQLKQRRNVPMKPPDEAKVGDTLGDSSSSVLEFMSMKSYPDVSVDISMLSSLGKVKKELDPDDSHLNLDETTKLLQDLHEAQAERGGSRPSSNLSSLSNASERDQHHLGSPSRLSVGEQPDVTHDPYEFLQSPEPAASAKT

Peregrin (Homo sapiens) = Peregrin (Homo sapiens) (UniProt P55201); test: Inhibition of human partial length BRPF1 (E627 to G740 residues) expressed in bacterial expression system assessed as residual activity at 1 uM by BROMOscan assay relative to control
[5] = target: ATPase family AAA domain-containing protein 2B (Homo sapiens) (UniProt Q9ULI0); test: Inhibition of human partial length ATAD2B (Q955 to R1082 residues) expressed in bacterial expression system assessed as residual activity at 1 uM by BROMOscan assay relative to control
Sequence of ATPase family AAA domain-containing protein 2B (Homo sapiens) (Q9ULI0 whole entry, the tested form may be a part): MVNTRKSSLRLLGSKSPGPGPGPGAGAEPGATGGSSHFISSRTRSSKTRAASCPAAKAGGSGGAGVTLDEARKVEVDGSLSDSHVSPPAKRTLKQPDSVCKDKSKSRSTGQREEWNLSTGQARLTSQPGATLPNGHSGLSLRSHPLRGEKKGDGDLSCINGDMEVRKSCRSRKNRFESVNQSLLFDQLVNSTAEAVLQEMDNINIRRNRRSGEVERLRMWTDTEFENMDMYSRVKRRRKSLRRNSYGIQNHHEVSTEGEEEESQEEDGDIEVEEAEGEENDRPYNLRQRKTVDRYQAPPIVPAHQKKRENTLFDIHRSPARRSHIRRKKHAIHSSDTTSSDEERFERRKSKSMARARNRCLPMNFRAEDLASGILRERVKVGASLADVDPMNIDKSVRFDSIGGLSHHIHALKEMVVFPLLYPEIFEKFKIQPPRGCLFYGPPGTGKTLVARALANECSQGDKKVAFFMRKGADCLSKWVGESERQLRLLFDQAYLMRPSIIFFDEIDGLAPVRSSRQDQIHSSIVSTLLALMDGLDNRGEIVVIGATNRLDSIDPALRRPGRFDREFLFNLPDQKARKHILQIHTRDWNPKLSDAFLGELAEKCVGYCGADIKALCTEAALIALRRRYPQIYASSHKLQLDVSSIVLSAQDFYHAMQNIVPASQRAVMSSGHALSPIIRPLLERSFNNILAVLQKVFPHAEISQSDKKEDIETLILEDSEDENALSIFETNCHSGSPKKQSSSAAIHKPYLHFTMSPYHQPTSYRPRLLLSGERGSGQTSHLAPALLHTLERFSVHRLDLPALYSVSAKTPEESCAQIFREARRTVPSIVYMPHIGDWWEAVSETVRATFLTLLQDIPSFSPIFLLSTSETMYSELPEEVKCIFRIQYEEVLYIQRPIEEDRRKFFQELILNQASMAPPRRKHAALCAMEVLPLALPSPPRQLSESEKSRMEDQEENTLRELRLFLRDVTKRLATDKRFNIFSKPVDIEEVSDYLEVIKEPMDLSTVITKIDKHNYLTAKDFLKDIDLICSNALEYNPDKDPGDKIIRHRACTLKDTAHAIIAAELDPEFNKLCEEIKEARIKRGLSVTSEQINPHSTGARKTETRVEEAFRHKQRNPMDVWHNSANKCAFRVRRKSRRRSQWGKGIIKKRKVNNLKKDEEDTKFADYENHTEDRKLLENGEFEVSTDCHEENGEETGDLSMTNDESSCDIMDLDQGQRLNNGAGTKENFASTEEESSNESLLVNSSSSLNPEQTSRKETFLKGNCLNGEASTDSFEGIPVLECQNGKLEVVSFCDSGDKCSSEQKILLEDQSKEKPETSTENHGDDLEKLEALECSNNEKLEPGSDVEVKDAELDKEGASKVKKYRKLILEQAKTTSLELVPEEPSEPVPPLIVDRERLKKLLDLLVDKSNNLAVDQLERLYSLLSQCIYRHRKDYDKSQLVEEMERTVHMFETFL

[6] = target: Histone acetyltransferase KAT2B (Homo sapiens) (UniProt Q92831); test: Inhibition of human partial length PCAF (G715 to D831 residues) expressed in bacterial expression system assessed as residual activity at 1 uM by BROMOscan assay relative to control
Sequence of Histone acetyltransferase KAT2B (Homo sapiens) (Q92831 whole entry, looked up, the tested form may be a part): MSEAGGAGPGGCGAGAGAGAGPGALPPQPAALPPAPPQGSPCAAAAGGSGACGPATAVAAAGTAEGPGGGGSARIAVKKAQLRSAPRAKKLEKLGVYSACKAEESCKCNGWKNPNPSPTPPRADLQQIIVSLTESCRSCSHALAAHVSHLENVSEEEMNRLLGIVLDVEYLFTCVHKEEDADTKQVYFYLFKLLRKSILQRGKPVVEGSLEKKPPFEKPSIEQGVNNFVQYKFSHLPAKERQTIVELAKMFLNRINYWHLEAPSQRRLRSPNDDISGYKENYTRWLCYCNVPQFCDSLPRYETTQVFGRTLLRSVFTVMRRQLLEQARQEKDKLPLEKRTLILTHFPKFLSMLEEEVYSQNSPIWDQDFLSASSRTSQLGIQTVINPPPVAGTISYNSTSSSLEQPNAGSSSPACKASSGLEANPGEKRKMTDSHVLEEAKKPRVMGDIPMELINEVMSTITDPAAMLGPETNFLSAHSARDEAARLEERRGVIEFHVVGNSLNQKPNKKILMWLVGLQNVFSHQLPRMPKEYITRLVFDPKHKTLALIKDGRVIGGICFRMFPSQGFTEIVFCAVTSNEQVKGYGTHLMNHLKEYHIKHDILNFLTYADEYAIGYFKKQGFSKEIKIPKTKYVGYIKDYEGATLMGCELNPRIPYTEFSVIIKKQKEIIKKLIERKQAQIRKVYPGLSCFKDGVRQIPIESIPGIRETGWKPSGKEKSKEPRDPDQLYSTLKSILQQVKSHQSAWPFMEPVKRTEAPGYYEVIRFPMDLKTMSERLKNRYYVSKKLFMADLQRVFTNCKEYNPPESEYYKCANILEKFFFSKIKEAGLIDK

[7] = Intrinsic clearance in human liver microsomes at 3 uM; format: ADME, microsome; settings: read-out: CLH
[8] = target: Bromodomain and WD repeat-containing protein 1 (Homo sapiens) (UniProt Q9NSI6); test: Inhibition of human partial length WDR9 bromodomain 2 (A1310 to E1430 residues) expressed in bacterial expression system assessed as residual activity at 1 uM by BROMOscan assay relative to control
[9] = target: Bromodomain-containing protein 3 (Homo sapiens) (UniProt Q15059); test: Inhibition of human partial length BRD3 bromodomain 1 (P24 to E144 residues) expressed in bacterial expression system assessed as residual activity at 1 uM by BROMOscan assay relative to control
Sequence of Bromodomain-containing protein 3 (Homo sapiens) (Q15059 2-726 limits assumed): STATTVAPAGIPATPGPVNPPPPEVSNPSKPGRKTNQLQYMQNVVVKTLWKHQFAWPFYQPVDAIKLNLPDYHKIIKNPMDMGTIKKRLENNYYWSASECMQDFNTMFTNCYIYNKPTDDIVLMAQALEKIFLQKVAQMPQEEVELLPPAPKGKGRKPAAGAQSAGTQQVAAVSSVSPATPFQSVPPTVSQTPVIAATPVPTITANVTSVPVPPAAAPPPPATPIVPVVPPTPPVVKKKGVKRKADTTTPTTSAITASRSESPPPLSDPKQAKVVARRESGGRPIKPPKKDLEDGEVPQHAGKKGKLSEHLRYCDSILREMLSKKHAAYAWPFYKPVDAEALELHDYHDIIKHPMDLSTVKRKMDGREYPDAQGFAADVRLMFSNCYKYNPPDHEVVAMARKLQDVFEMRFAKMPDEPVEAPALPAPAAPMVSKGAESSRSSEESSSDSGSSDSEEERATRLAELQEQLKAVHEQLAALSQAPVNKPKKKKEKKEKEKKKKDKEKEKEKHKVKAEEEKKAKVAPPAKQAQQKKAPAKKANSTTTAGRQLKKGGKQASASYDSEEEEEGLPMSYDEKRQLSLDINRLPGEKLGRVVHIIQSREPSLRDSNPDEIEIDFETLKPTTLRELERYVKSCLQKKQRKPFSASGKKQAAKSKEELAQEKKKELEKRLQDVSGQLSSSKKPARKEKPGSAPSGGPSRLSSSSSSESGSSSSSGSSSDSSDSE

[10] = target: Bromodomain testis-specific protein (Homo sapiens) (UniProt Q58F21); test: Inhibition of human partial length BRDT bromodomain 1 (N21 to E137 residues) expressed in bacterial expression system assessed as residual activity at 1 uM by BROMOscan assay relative to control
[11] = target: SWI/SNF-related matrix-associated actin-dependent regulator of chromatin subfamily A member 4 (Homo sapiens) (UniProt P51532); test: Inhibition of human partial length SMARCA4 (A1448 to S1575 residues) expressed in bacterial expression system assessed as residual activity at 1 uM by BROMOscan assay relative to control
HCC 2998 = test: Growth inhibition of human HCC2998 cells after 48 hrs by sulforhodamine B assay; format: functional; settings: HCC 2998, 48 h; outline: as §2
[12] = target: CREB-binding protein (Homo sapiens) (UniProt Q92793); test: Inhibition of human partial length CREBBP (R1081 to G1197 residues) expressed in bacterial expression system assessed as residual activity at 1 uM by BROMOscan assay relative to control
[13] = target: T1, Bromodomain-containing protein 4; test: Inhibition of human partial length BRD4 bromodomain 1 (N44 to E168 residues) expressed in bacterial expression system assessed as residual activity at 1 uM by BROMOscan assay relative to control

| Structure (SMILES) | inhibition of growth at 10 µM (SN12C) | GI50 (KM12) | GI50 (SF-539) | GI50 (CAKI-1) | inhibition of growth at 10 µM (ACHN) | inhibition of growth at 10 µM (OVCAR-5) | inhibition of growth at 10 µM (OVCAR-4) | inhibition of growth at 10 µM (SK-MEL-5) | inhibition of growth at 10 µM (SR) | GI50 (HL-60(TB)) | other results |
| --- | --- | --- | --- | --- | --- | --- | --- | --- | --- | --- | --- |
| COc1ccccc1S(=O)(=O)Nc1ccc2c(c1)CN(C)C(=O)N2 | 46.8% | 10.7 µM | 4.5 µM | 3.6 µM | 65.3% | 25.5% | 56.9% | 59.5% | 64% | 3.4 µM | GI50 (NCI-H23): 8.5 µM; GI50 (PC-3): 28.2 µM; inhibition of growth at 10 µM (RXF 393): 26.7% |
| Cc1noc(C)c1-c1cc(O)cc(C(O)c2ccccc2)c1 (centres undefined) | 25.5% | 8.2 µM | 4.56 µM | 4.58 µM | 39.4% | 26.7% | 67.5% | 45.8% | 72.9% | 2.17 µM | half-life at 3 µM [1]: 39.8 min; Activity [2]: 0.2%; Activity [3]: 1.4%; Activity [4]: 100%; Activity (Peregrin (Homo sapiens)): 100%; Activity [5]: 66%; Activity [6]: 93%; microsomal CLint at 3 µM [7]: 34.8 µL/min/mg; Activity [8]: 100%; Activity [9]: 0.5%; Activity [10]: 8.8%; Activity [11]: 100%; TGI (HL-60(TB)): 22.7 µM; GI50 (HCC 2998): 8.55 µM; Activity [12]: 43%; Activity [13]: 3.7% |
